# Test results taken from ChEMBL document CHEMBL3526043, “Application of quantitative NMR in pharmacological evaluation of biologically generated metabolites: implications in drug discovery” (Drug Metab Dispos, 2011).
# Experiments:
# [1] = Systemic clearance in Sprague-Dawley rat at 2 mg/kg, iv administered as bolus dose; assay type: ADME, organism-based; parameters: dose 2 mg/kg, route intravenous; settings: in vivo
# In short: (§1)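 Male Sprague-Dawley rats (n=3 per group), jugular/femoral cannulated, fed. Single IV bolus of 2 mg/kg in 5% dextrose/0.5% lactic acid, pH 3.5, at 1 mL/kg. Jugular blood sampled 0–1440 min into EDTA. Plasma measured by LC/MS/MS (LOQ 1 ng/mL, BLQ set to zero). Non-compartmental analysis with linear trapezoidal AUC; CL = Dose/AUC0-∞, Vdss = MRT·CL, t1/2 = 0.693/λ.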
# [2] = AUC (0 to infinity) in Sprague-Dawley rat at 2 mg/kg, iv administered as bolus dose; assay type: ADME, organism-based; parameters: time infinity, dose 2 mg/kg, route intravenous; settings: plasma; in short: as §1
# [3] = target: Serine/threonine-protein kinase mTOR (Homo sapiens) (UniProt P42345); experiment: Binding affinity to mTOR (unknown origin) by DELFIA
# [4] = Volume of distribution at steady state in Sprague-Dawley rat at 2 mg/kg, iv administered as bolus dose; assay type: ADME, organism-based; parameters: dose 2 mg/kg, route intravenous; settings: in vivo, read-out: Vdss; in short: as §1
# [5] = target: Phosphatidylinositol 4,5-bisphosphate 3-kinase catalytic subunit gamma isoform (Homo sapiens) (UniProt P48736); experiment: Binding affinity to PI3K-gamma (unknown origin) by fluorescence polarization assay
# [6] = tested on: Rattus norvegicus; experiment: Drug level in Sprague-Dawley rat at 2 mg/kg, iv; settings: in vivo
# [7] = tested on: Liver microsome; experiment: Drug metabolism in human liver microsomes assessed as (1R,5R,6R)-1-(4-(4-(6-hydroxy-3-oxa-8-azabicyclo[3.2.1]octan-8-yl)-6-morpholino-1,3,5-triazin-2-yl)phenyl)-3-(pyridin-4-yl)urea formation at 0.02 mM after 60 mins by 1H-13C-HSQC spectra analysis; settings: 20 µM
# [8] = Elimination half life in Sprague-Dawley rat at 2 mg/kg, iv administered as bolus dose; assay type: ADME, organism-based; parameters: dose 2 mg/kg, route intravenous; settings: in vivo, read-out: beta t1/2 (converted); in short: as §1
# [9] = tested on: Liver microsome; experiment: Drug metabolism in human liver microsomes assessed as (rac)-1-(4-(4-(6-hydroxy-3-oxa-8-azabicyclo[3.2.1]octan-8-yl)-6-morpholino-1,3,5-triazin-2-yl)phenyl)-3-(pyridin-4-yl)urea formation at 0.02 mM after 60 mins by LC-MS analysis; assay type: ADME; settings: 1 h, 20 µM
# In short: (§2)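 Parent at 0.02 mM was incubated with human liver microsomes (1 mg/mL protein) in 0.1 M potassium phosphate pH 7.4 with 5 mM NADPH and 8 mM MgCl₂, at 37 °C for 60 min. Reactions were quenched with 2% formic acid in acetonitrile and the metabolite isolated by semi-preparative C18 HPLC. Identity was checked by LC/MS on C18 with an acetonitrile/5 mM ammonium acetate gradient.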
# [10] = tested on: Liver microsome; experiment: Drug metabolism in human liver microsomes assessed as (1R,5R,6R)-1-(4-(4-(6-hydroxy-3-oxa-8-azabicyclo[3.2.1]octan-8-yl)-6-morpholino-1,3,5-triazin-2-yl)phenyl)-3-(pyridin-4-yl)urea formation at 0.02 mM after 60 mins by 1H-13C-HSQC spectra analysis; assay type: ADME; settings: 20 µM; in short: as §2
# [11] = Drug metabolism in cynomolgus monkey liver microsomes assessed as (rac)-1-(4-(4-(6-hydroxy-3-oxa-8-azabicyclo[3.2.1]octan-8-yl)-6-morpholino-1,3,5-triazin-2-yl)phenyl)-3-(pyridin-4-yl)urea formation at 0.02 mM after 60 mins by LC-MS analysis; assay type: ADME, Macaca fascicularis; settings: 1 h, 20 µM
# [12] = target: Phosphatidylinositol 4,5-bisphosphate 3-kinase catalytic subunit alpha isoform (Homo sapiens) (UniProt P42336); experiment: Binding affinity to PI3K-alpha (unknown origin) by fluorescence polarization assay
# [13] = tested on: Liver microsome; experiment: Drug level in human liver microsomes treated with 1-(4-(4-(3-oxa-8-azabicyclo[3.2.1]octan-8-yl)-6-morpholino-1,3,5-triazin-2-yl)phenyl)-3-(pyridin-4-yl)urea by NMR analysis; assay type: ADME
# In short: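 Metabolite isolated from the human liver microsome incubation and quantified by 1H NMR. A calibration curve was built from parent-compound spectra at 5 concentrations, using the averaged integration of aromatic protons (δ 8.37, 8.30, 7.55, 7.44). Metabolite concentration was read from that curve; spectra were referenced to residual solvent.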
# [14] = tested on: Liver microsome; experiment: Drug level in human liver microsomes treated with 1-(4-(4-(3-oxa-8-azabicyclo[3.2.1]octan-8-yl)-6-morpholino-1,3,5-triazin-2-yl)phenyl)-3-(pyridin-4-yl)urea at 0.02 mM after 60 mins by LC-MS analysis; assay type: ADME; settings: 1 h, 20 µM
# In short: (§3)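 Human liver microsomes at 1 mg/mL protein with substrate at 0.02 mM, 5 mM NADPH and 8 mM MgCl2 in 0.1 M potassium phosphate, pH 7.4. Incubated at 37 °C for 60 min. Stopped with 2% formic acid in acetonitrile and centrifuged. Metabolite isolated by semi-preparative C18 HPLC, then characterised by LC/MS (C18, acetonitrile/5 mM ammonium acetate gradient) and NMR.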
# [15] = Drug level in cynomolgus monkey liver microsomes treated with 1-(4-(4-(3-oxa-8-azabicyclo[3.2.1]octan-8-yl)-6-morpholino-1,3,5-triazin-2-yl)phenyl)-3-(pyridin-4-yl)urea at 0.02 mM after 60 mins by LC-MS analysis; assay type: ADME, Macaca fascicularis; settings: 1 h, 20 µM
# [16] = Drug metabolism in cynomolgus monkey liver microsomes assessed as hydroxylated product formation after 60 mins by LC-MS analysis; assay type: ADME, Macaca fascicularis; settings: 1 h
# In short: (§4)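 Single enantiomers incubated with male rat, cynomolgus monkey or human liver microsomes (1 mg/mL) plus cytosol (2 mg/mL). Cofactors: NADPH 5 mM, MgCl2 8 mM, GSH 2 mM and UDPGA 2 mM, in 0.1 M phosphate, pH 7.4, at 37 °C for 60 min. Precipitated with 2% formic acid in acetonitrile, dried, reconstituted, and analysed by LC/MS (C18, 10–40% acetonitrile/5 mM ammonium acetate).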
# [17] = tested on: Liver microsome; experiment: Drug metabolism in Sprague-Dawley rat liver microsomes assessed as hydroxylated product formation after 60 mins by LC-MS analysis; assay type: ADME; settings: 1 h; in short: as §4
# [18] = tested on: Liver microsome; experiment: Drug level in human liver microsomes treated with 1-(4-(4-(3-oxa-8-azabicyclo[3.2.1]octan-8-yl)-6-morpholino-1,3,5-triazin-2-yl)phenyl)-3-(pyridin-4-yl)urea at 0.02 mM after 60 mins by 1H-13C-HSQC spectra analysis; assay type: ADME; settings: 20 µM; in short: as §3
# [19] = Retention time of the compound by HPLC analysis; assay type: physicochemical
# [20] = tested on: Liver microsome; experiment: Drug metabolism in human liver microsomes assessed as hydroxylated product formation after 60 mins by LC-MS analysis; assay type: ADME; settings: 1 h; in short: as §4
# Chain of Phosphatidylinositol 4,5-bisphosphate 3-kinase catalytic subunit gamma isoform (Homo sapiens) (P48736 whole entry, looked up, canonical isoform): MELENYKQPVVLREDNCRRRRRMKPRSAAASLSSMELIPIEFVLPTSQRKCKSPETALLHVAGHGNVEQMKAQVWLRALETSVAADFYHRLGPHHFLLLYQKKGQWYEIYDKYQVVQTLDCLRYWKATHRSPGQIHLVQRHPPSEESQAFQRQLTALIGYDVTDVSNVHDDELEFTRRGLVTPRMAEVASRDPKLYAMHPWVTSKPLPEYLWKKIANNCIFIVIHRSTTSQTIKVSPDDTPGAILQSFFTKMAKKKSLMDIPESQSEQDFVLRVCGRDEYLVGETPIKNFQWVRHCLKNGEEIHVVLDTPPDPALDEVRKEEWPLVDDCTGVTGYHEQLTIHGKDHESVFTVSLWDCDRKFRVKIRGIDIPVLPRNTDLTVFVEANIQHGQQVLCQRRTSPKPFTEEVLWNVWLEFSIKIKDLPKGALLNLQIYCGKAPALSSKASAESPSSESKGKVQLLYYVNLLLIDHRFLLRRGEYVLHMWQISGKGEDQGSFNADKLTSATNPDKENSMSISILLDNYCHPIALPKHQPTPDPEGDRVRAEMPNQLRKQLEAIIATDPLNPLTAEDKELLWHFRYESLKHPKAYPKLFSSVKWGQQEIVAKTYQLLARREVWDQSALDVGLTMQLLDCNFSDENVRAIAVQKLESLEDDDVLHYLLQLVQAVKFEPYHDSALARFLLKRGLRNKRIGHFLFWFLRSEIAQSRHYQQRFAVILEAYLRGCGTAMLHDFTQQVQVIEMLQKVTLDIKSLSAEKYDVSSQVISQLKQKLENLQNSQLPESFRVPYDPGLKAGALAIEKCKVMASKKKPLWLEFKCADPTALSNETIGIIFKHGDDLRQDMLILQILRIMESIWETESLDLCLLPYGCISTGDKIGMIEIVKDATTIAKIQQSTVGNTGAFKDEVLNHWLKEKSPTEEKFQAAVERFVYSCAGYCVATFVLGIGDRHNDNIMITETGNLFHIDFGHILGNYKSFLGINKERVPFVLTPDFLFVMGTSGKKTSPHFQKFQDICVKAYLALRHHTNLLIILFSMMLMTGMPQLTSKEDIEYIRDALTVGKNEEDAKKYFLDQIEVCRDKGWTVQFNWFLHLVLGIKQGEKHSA
# Chain of Phosphatidylinositol 4,5-bisphosphate 3-kinase catalytic subunit alpha isoform (Homo sapiens) (P42336 whole entry, canonical isoform): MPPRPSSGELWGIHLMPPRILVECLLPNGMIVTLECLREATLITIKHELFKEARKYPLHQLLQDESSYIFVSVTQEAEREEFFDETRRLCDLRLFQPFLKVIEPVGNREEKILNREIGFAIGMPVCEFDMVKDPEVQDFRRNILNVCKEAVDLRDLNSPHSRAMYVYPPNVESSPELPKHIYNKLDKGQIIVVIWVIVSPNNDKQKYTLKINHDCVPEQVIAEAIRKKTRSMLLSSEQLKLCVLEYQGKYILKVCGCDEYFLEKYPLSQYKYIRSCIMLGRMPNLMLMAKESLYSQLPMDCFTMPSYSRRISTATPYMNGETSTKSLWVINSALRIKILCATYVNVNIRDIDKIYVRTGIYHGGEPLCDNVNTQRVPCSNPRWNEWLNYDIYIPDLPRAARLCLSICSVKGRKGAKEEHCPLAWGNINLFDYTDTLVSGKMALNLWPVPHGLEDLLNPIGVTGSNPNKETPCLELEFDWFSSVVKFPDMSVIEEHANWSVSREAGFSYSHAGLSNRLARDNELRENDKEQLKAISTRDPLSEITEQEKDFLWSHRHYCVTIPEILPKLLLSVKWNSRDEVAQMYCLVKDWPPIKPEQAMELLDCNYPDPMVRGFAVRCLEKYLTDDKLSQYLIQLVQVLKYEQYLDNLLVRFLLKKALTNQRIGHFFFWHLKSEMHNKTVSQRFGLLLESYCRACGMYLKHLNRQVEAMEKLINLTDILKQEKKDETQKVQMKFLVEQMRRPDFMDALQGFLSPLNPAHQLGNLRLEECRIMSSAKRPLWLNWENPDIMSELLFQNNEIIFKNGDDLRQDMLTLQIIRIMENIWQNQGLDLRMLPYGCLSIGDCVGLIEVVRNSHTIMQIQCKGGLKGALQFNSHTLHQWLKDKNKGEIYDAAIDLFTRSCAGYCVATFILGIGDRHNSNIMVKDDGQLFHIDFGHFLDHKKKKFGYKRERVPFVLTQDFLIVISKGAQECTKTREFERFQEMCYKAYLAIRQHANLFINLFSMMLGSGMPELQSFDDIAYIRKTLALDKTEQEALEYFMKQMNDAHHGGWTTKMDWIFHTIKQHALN
Drug metabolism [7],Drug metabolism [9],Drug metabolism [10],Drug metabolism [11],Structure (SMILES),clearance [1] [mL/min/kg],AUC(0-inf) [2] [ng·h/mL],Activity [3] [nM],Vd [4] [L/kg],Activity [5] [nM],Drug uptake [6],half-life [8] [min],Activity [12] [nM],Drug uptake [13] [mM],Drug metabolism [14],Drug metabolism [15],Drug metabolism [16],Stability [17],Drug metabolism [18],Retention_time [19] [min],Drug metabolism [20]
metabolite_detected,metabolite_detected,metabolite_detected,metabolite_detected,O=C(Nc1ccncc1)Nc1ccc(-c2nc(N3CCOCC3)nc(N3C4CCC3COC4)n2)cc1 [PKI-179],38.3,867,0.5,2.4,51,metabolite_not_detected,54,8,–,–,–,–,–,–,–,–
–,–,–,–,O=C(Nc1ccncc1)Nc1ccc(-c2nc(N3CCOCC3)nc(N3C4COCC3C(O)C4)n2)cc1 (racemic),–,–,0.8,–,33,–,–,4,1.72,metabolite_detected,metabolite_detected,–,–,–,–,–
–,–,–,–,O=C(Nc1ccncc1)Nc1ccc(-c2nc(N3CCOCC3)nc(N3[C@@H]4COC[C@H]3[C@@H](O)C4)n2)cc1,123,283,–,0.9,93,metabolite_not_detected,12,9,–,–,–,metabolite_detected,Stable,metabolite_detected,13.4,metabolite_detected
–,–,–,–,O=C(Nc1ccncc1)Nc1ccc(-c2nc(N3CCOCC3)nc(N3[C@H]4COC[C@@H]3[C@H](O)C4)n2)cc1,107,315,–,1.5,50,metabolite_not_detected,42,4,–,–,–,metabolite_not_detected,Stable,metabolite_detected,10.2,metabolite_not_detected
